Screening data as filed in PubChem.
An excerpt weighted towards active compounds, which were near 6.7% of everything screened.
CHOP inh – blocks CHOP induction under ER stress; CHO-K1 CHOP-promoter luciferase, tunicamycin-induced, 15-18 h; inhibition, % at 10 µM; hit rate 3.8% among 220,000; AID 2732;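 active means compounds that reduced the stress-induced luciferase reporter signal by more than about 70% of percent inhibition, limit read from the data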;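 further: 0% = tunicamycin plus vehicle and 100% = wells without tunicamycin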
GRIN3A LBD mod – modulates the human NR3A ligand-binding domain; NR3A LBD differential scanning fluorimetry, Tm shift; 0% = protein alone, 100% = glycine-bound protein; Tm shift relative to glycine control, % at 25 µM; hit rate 2.5% among 340,000; AID 1259313;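 active means melting temperature shift of at least 10% of the positive control shift, at one fixed dose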
CSC inhib – blocks cancer stem cells | inhibition, % at 7.5 µM | cancer stem cell-like cells viability, luminescence | hit rate 1.1% among 300,000 | AID 2717; in the data active means inhibition above about 75%; tested in HMLE shEcad cells
T cruzi repl – T. cruzi replication inhibition | inhibition, % (no concentration beside the values) | hit rate 1.4% among 300,000 | AID 1885 | T. cruzi beta-gal in NIH3T3, luminescence, 90 h;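 active means mean inhibition across valid replicates above about 55%, limit read from the data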;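 further: signal also drops with host cell toxicity which is not excluded here; 0% = plate median of DMSO wells and 100% = zero luminescence signal; higher percent means less beta-gal luminescence so fewer parasites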
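System – NIH/3T3 host cells with β-galactosidase reporter T. cruzi · Doses – single 50 nL compound addition per well in DMSO · Reagent – 5000 T. cruzi trypomastigotes/well · Medium – Low-serum DMEM with 2% FBS · Timing – ≥90 h infection period, 3 h prior cell attachment · Evaluation – parasite load inhibition, % · Technique – GalScreen luminescence, 60 min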
Beta cell apopt – beta cell apoptosis inhibition; INS-1E cytokine-induced death, ATP luminescence, 48 h; percent of positive-control rescue, neutral wells zero; hit rate 0.8% among 300,000; protection from apoptosis, % (test concentration not listed);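 active means Every replicate reaches about 75%, or at least half do and their mean reaches it too, limit read from the data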;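 further: 0% = cytokine-treated negative control wells and 100% = positive control rescue; higher means more ATP so stronger rescue from cytokine killing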
PREPL inhibitor – inhibitors of human prolyl oligopeptidase-like enzyme PREPL; Q4J6C6; recombinant PREPL, fluorescence polarization activity-based probe; inhibition, % at 5.96 µM; hit rate 0.68% among 320,000; AID 2751; in the data active means inhibition above about 43%;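 further: 0% = enzyme with DMSO and 100% = wells lacking enzyme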
Target sequence (Q4J6C6 whole entry, looked up): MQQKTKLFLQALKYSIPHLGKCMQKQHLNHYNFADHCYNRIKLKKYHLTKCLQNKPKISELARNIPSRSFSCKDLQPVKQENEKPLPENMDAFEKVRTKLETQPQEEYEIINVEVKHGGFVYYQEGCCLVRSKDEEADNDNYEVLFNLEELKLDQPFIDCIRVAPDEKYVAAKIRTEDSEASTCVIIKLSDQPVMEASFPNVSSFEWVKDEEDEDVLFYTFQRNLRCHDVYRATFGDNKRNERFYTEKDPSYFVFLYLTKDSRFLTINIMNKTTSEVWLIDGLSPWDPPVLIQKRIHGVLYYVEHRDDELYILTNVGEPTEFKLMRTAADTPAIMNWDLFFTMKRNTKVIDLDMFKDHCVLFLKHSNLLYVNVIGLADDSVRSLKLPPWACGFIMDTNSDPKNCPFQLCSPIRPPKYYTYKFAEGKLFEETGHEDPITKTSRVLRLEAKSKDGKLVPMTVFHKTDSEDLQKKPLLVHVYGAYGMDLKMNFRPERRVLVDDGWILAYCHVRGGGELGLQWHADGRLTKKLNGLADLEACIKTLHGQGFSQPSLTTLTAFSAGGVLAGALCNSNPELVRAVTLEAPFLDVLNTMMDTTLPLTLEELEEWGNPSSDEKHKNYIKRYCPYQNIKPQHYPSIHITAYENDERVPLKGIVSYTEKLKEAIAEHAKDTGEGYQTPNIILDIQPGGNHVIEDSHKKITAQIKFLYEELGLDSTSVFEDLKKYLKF
The depositor's hits bear a star; / = no result shown.

SMILES	CHOP inh	GRIN3A LBD mod	CSC inhib	T cruzi repl	Beta cell apopt	PREPL inhibitor
CC(C(=O)Nc1ccccc1)N(C)CCOc1ccc(Br)cc1 (configuration not stated)	84*	-26	20	25	-2	-16
CSc1ccc(CNc2ccc(C)c(C)c2)cc1	92*	4	4	-11	-3	36
Cc1ccccc1C(=O)Nc1ccc(C(=O)N/N=C/c2ccc(O)cc2)cc1	/	28*	57	-10	-1	2
CC(Oc1ccccc1F)C(=O)NNC(=O)CCNC(=O)c1ccccc1Cl (configuration not stated)	/	-1	1	5	-7	-4
CC(=O)Nc1ccc(-c2cc(-c3ccc(NC(C)=O)cc3)nc(-c3ccccc3)n2)cc1	22	/	-1	5	-1	-4
COc1cc(NC(=O)C2CCCN(S(=O)(=O)c3ccc4[nH]c(=O)ccc4c3)C2)cc(OC)c1 (configuration not stated)	/	12*	-11	4	-3	-8
COc1ccc(CNC(=O)[C@@H](NC(=O)C2CCN(C(=O)[C@@H](N)CCSC)CC2)C(C)C)cc1	/	-5	-8	0	-1	2
O=C1C(Cl)=C(NCc2cccnc2)C(=O)c2ccccc21	/	0	24	25	84*	4
O=C(O/N=C1\CCCc2ccccc21)c1ccc(F)cc1	72*	1	-8	-11	/	-9
Clc1nssc1=Nc1ccccc1	86*	5	/	/	/	/
CC1(C)COC(c2cc3c(cc2Br)OCO3)OC1	/	-4	/	/	/	/
Cc1cccc(-n2ncc3c2CCCC3NC(=O)CCN2CCCO2)c1C (configuration not stated)	/	0	-3	-15	8	-1
CCOc1ccc(NC(=O)CCn2c(=O)[nH]c3ccsc3c2=O)cc1	15	19*	/	-7	-7	2
Cc1cccc(NC(=S)NCC23C=CC(O2)C2C(=O)N(c4ccc(Cl)cc4)C(=O)C23)c1 (configuration not stated)	20	12*	5	-3	-4	-27
CCOc1ccc(CN2CCN(CC(O)Cn3c4ccccc4c4ccccc43)CC2)cc1 (configuration not stated)	108*	-1	9	30	8	21
O=C(CSc1nnc(-c2ccc(O)cc2)o1)N1CCOCC1	19	0	5	-4	-3	7
CN(C)c1ccc(/C=N/NC(=O)c2ccc3c(c2)OCO3)cc1	/	6	7	-5	3	/
O=C(NC1CC1)c1cccc2c1C(=O)c1ccc(N3CCC(Cc4ccccc4)CC3)cc1S2(=O)=O	/	-2	27	/	3	11
CC(C)=C1C2CCC1C1C(=O)N(NC(=O)COc3ccc(C(C)(C)C)cc3)C(=O)C21 (configuration not stated)	92*	-2	-6	-8	-4	3
Oc1ccccc1/C=N/Nc1nccnc1Cl	65	-15	88*	27	94*	-22
Cc1[nH]c2ccccc2c1C(=O)COC(=O)c1ccc([N+](=O)[O-])s1	-95	-8	-5	74*	18	11
Cc1ccc2[nH]c(=O)c(CN(Cc3ccc4c(c3)OCO4)Cc3nnnn3C3CCCC3)cc2c1	72*	1	0	36	2	-3
CC(C)C(Nc1ncnc2c1oc1ccccc12)C(=O)O (configuration not stated)	-14	1	4	77*	0	3
Cc1ccc(NC(=O)CCN2CCN(C/C=C/c3ccccc3)CC2)cc1	-12	0	2	/	-6	2
OC[C@H]1O[C@@H](n2cnc3c(NCCc4ccccc4)ncnc32)C(O)[C@H]1O (some centres not stated)	-2	/	/	/	/	/
SMILES	CHOP inh	GRIN3A LBD mod	CSC inhib	T cruzi repl	Beta cell apopt	PREPL inhibitor
Cc1nc(C(F)(F)F)c(C(=O)N/N=C(\N)c2ccccn2)s1	51	-2	10	-15	77*	-1
COc1ccccc1C(=O)Nc1ccc(OCC(=O)N2CC(C)CC(C)C2)cc1 (configuration not stated)	/	0	/	/	3	7
COCCn1c(N)c(C#N)c2nc3ccccc3nc21	18	-2	-6	-4	-6	22
CCN(c1ccccc1)S(=O)(=O)c1ccc(C(=O)Nc2ccncc2)cc1	/	3	-14	48	-9	4
c1ccc(-n2nnnc2NCCc2c[nH]c3ccccc23)cc1	12	12*	-5	-5	3	5
CS(=O)(=O)N1CCC(Oc2ccccc2C(=O)NCCCc2cccnc2)CC1	-3	-2	11	11	-3	15
COC(=O)c1cc(Br)ccc1NC(=O)Nc1ccccc1	39	-13	-2	-19	-8	-5
CCCCN(C(=O)c1ccc(S(=O)(=O)N2CCCCC2)cc1)C1CCS(=O)(=O)C1 (configuration not stated)	/	-3	/	1	/	/
Nc1nonc1-n1nnc(C(=O)N/N=C\c2cccc(Cl)c2)c1CN1CCOCC1	/	-6	-2	-12	0	11
CCCCc1sc(-c2c(C#N)c(N)nc3c2CCCCC3)cc1[N+](=O)[O-]	32	-18	41	55*	-2	7
Cc1ccc(Cn2c(=O)n(-c3ccccc3)c(=O)c3ccc(C(=O)NCc4ccco4)cc32)cc1	84*	-1	2	-15	4	3
COc1ccc2oc(C(=O)N(C)CCOc3ccccc3)c(C)c2c1	/	2	-5	3	-5	4
Clc1ccc(/C=N/Nc2ncnc3ccccc23)cc1Cl	86*	17*	23	22	2	28
COc1cccc(Cn2c(NCc3ccco3)nc3c2c(=O)n(C)c(=O)n3C)c1	39	2	0	38	95*	17
CC(=O)Nc1ccc(CCCCc2ccc(NC(C)=O)cc2)cc1	/	-18	/	/	/	/
CNCCCOc1ccc(C(C)(C)c2ccccc2)cc1	-31	/	/	28	/	/
CCc1ccc(OS(=O)(=O)c2cn(C)c(=O)n(C)c2=O)cc1	-32	0	-5	-8	-5	1
Cc1ccc(-n2ncc(C(=O)Nc3cc(Cl)cc(Cl)c3)c2C2CCNCC2)cc1C	3	-1	/	55*	/	/
Cc1ccc2nc(NCc3ccccc3)c(C=O)c(=O)n2c1	-4	14*	-10	4	-12	14
COc1ccccc1C(=O)NC(=S)Nc1ccc(NC(=O)c2ccco2)cc1	9	-3	8	6	1	-1
COc1cc(OC)cc(-c2c(-c3cccs3)c3cc(-c4ccc(N(C)C)nc4)ccc3n2C)c1	/	1	86*	/	9	11
CCOC(=O)C[C@H]1c2cc(C(F)(F)F)ccc2S(=O)(=O)N1Cc1ccccc1	/	1	-8	-1	-1	7
Cc1ccc2[nH]c3c(N4CCN(Cc5ccccc5)CC4)ncnc3c2c1	61	-9	23	-1	69	35
c1cc2c(cc1C1CCCCC1)c1c3n2CCN=C3CCC1	-23	-2	25	71*	37	-13
CC(C)(C)NC(=S)NC1CC1	5	-1	4	-25	-1	6
O=C(NCc1cccnc1)c1ccc(COc2ccccc2Cl)cc1	34	2	8	0	103*	-41
CCn1c(C)c(C(=O)O)c2cc(OC)c3ccccc3c21	/	3	-3	-14	-3	14
